According to ChEMBL document CHEMBL1137338, “Effects of substitution on 9-(3-bromo-4-fluorophenyl)-5,9-dihydro-3H,4H-2,6-dioxa-4- azacyclopenta[b]naphthalene-1,8-dione, a dihydropyridine ATP-sensitive potassium channel opener” (J Med Chem, 2006):
pEC50: −log10 of the molar value.

What was measured:
[1] = target: Sulfonylurea receptor 2, Kir6.2 (Homo sapiens) (UniProt Q14654+O60706); assay: Ability to open human urinary bladder Kir6.2 containing SUR2B in Ltk cells by FLIPR assay relative to P1075; type: functional, cell-based
Outline: (§1)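 Ltk- cells stably transfected with the Kir6.2/SUR2B exon 17- splice variant. Membrane potential was followed with DiBAC dye in a 96-well cell-based kinetic fluorescence (FLIPR) assay. The highest concentration tested was 10 µM. Each compound's maximal fluorescence response was expressed as % of the response to the reference opener.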

[2] = target: Sulfonylurea receptor 2, Kir6.2 (Homo sapiens, UniProt O60706+Q14654); assay: Ability to open human urinary bladder Kir6.2 channel containing SUR2B in Ltk cells by FLIPR assay; type: functional, cell-based; outline: as §1
Chain of Sulfonylurea receptor 2, Kir6.2 (Q14654 whole entry): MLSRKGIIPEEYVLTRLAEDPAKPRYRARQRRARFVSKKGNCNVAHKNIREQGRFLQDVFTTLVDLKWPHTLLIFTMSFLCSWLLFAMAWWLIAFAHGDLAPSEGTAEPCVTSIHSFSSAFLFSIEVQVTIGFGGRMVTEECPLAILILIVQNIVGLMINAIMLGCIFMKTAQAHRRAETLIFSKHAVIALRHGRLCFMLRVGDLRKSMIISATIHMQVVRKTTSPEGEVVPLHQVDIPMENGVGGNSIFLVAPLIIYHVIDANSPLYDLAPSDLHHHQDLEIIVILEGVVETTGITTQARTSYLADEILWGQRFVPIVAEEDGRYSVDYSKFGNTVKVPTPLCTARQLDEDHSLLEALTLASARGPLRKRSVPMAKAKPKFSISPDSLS
Chain of Sulfonylurea receptor 2, Kir6.2 (O60706 whole entry): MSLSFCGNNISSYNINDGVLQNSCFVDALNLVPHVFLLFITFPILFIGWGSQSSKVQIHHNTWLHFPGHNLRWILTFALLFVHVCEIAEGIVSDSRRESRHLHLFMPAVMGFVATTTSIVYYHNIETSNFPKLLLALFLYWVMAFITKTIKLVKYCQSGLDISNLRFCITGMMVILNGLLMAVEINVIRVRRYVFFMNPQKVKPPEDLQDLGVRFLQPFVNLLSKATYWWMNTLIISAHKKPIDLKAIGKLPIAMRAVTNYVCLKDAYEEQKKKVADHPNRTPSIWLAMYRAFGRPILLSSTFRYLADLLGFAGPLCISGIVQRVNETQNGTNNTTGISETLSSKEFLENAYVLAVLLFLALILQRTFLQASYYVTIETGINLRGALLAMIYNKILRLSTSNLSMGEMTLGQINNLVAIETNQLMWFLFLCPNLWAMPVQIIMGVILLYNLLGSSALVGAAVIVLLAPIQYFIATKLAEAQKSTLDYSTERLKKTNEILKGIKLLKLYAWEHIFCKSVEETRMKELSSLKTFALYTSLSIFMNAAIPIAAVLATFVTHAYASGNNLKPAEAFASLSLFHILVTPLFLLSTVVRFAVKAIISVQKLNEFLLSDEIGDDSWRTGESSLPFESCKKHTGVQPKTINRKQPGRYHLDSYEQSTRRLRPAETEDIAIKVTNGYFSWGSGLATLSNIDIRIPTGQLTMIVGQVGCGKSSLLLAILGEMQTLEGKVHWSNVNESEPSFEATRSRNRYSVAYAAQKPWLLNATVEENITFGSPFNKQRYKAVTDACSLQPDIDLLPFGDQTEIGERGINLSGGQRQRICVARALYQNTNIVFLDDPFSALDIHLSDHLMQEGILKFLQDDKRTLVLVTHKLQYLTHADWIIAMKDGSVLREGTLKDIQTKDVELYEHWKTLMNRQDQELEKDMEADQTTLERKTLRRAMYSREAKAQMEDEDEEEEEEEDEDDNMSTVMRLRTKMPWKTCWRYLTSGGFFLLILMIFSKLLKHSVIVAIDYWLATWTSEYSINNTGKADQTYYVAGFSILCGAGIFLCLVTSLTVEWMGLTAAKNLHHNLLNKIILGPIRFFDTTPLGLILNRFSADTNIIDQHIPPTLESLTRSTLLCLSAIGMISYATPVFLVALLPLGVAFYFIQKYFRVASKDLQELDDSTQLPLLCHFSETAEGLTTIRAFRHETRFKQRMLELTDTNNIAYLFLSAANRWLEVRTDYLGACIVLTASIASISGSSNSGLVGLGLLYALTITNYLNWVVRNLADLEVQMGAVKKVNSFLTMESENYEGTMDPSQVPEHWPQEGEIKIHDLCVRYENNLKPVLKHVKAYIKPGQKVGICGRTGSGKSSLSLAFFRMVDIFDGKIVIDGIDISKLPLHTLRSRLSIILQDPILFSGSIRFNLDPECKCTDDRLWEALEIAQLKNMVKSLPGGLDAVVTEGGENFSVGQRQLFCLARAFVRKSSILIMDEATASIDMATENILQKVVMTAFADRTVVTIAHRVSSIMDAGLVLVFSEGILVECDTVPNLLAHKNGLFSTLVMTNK

Row | Compound | Efficacy [1] [%] | pEC50 [2]
1 | CC[C@@H]1OC(O)=C2C1=NC1=C(C(=O)OCC1)[C@H]2c1ccc(F)c(Br)c1 | 71 | 6.49
2 | CC1(C)OCC2=C(C1=O)C(c1ccc(F)c(Br)c1)C1=C(O)C(C)(C)OCC1=N2 (centres undefined) | 61 | 5.41
3 | CCC1(CC)OCC2=NC3=C(C(=O)COC3)C(c3ccc(F)c(Br)c3)C2=C1O (centres undefined) | 42 | 4.86
4 | CC1(C)OCC2=NC3=C(C(=O)COC3)C(c3ccc(F)c(Br)c3)C2=C1O (centres undefined) | 96 | 7.77
5 | CC1(C)OCC(=O)C2=C1N=C1COC(O)=C1C2c1ccc(F)c(Br)c1 (centres undefined) | 73 | 6.92
6 | CC1(C)OC(O)=C2C1=NC1=C(C(=O)COC1)C2c1ccc(F)c(Br)c1 (centres undefined) | 77 | 7.57
7 | O=C1CCCC2=C1[C@H](c1ccc(F)c(Br)c1)C1=C(CCS1(=O)=O)N2 | 90 | 6.80
8 | CC[C@H]1OCC2=C(C1=O)[C@@H](c1ccc(F)c(Br)c1)C1=C(O)OCC1=N2 (racemic) | 97 | 5.99
9 | CC[C@@H]1OCC(O)=C2C1=NC1=C(C(=O)COC1)[C@H]2c1ccc(F)c(Br)c1 (racemic) | 60 | 
10 | CC[C@H]1OCC(O)=C2C1=NC1=C(C(=O)COC1)[C@H]2c1ccc(Br)c(Br)c1 (racemic) | 76 | 
11 | CC[C@H]1OCC(O)=C2C1=NC1=C(C(=O)COC1)[C@H]2c1ccc(Br)c(Cl)c1 (racemic) | 46 | 
12 | CC[C@H]1OCC(O)=C2C1=NC1=C(C(=O)COC1)[C@H]2c1ccc(C)c(Br)c1 (racemic) | 70 | 
13 | CC[C@H]1OCC(O)=C2C1=NC1=C(C(=O)COC1)[C@H]2c1ccc(Cl)c(Br)c1 (racemic) | 70 | 
14 | CC[C@H]1OCC(O)=C2C1=NC1=C(C(=O)COC1)[C@H]2c1ccc(F)c(I)c1 (racemic) | 47 | 
15 | CC[C@@H]1CC(O)=C2C1=NC1=C(C(=O)COC1)[C@H]2c1ccc(F)c(Br)c1 (relative stereo) | 88 | 8.93
16 | CC[C@H]1OCC(=O)C2=C1N=C1COC(O)=C1[C@@H]2c1ccc(F)c(Br)c1 (relative stereo) | 90 | 7.74
17 | CC[C@@H]1OCC(=O)C2=C1N=C1COC(O)=C1[C@@H]2c1ccc(F)c(Br)c1 (relative stereo) | 74 | 6.03
18 | CC[C@@H]1OC(O)=C2C1=NC1=C(C(=O)C(C)(C)OC1)[C@H]2c1ccc(F)c(Br)c1 (relative stereo) | 105 | 7.84
19 | C[C@@H]1OCC(=O)C2=C1N=C1COC(O)=C1[C@@H]2c1ccc(F)c(Br)c1 (relative stereo) | 73 | 6.99
20 | CCCC[C@@H]1OC(O)=C2C1=NC1=C(C(=O)COC1)[C@H]2c1ccc(F)c(Br)c1 (relative stereo) | 67 | 7.53
21 | COC[C@@H]1OC(O)=C2C1=NC1=C(C(=O)COC1)[C@H]2c1ccc(F)c(Br)c1 (relative stereo) | 100 | 8.01
22 | CC[C@@H]1OC(O)=C2C1=NC1=C(C(=O)COC1(C)C)[C@H]2c1ccc(F)c(Br)c1 (relative stereo) | 59 | 5.76
23 | C[C@H]1OCC(=O)C2=C1N=C1COC(O)=C1[C@@H]2c1ccc(F)c(Br)c1 (relative stereo) | 96 | 8.74

Row | Compound | Efficacy [1] [%] | pEC50 [2]
24 | CC1(C)OCC2=C(C1=O)C(c1ccc(F)c(Br)c1)C1=C(O)OCC1=N2 (single isomer, unassigned; (+)) | 104 | 
25 | O=C1COCC2=C1C(c1ccc(F)c(Br)c1)C1=C(O)OCC1=N2 (stereo in doubt; 6) | 92 | 
26 | C[C@@H]1OCC2=C(C1=O)[C@@H](c1ccc(F)c(Br)c1)C1=C(O)OCC1=N2 (stereo in doubt; 7b) | 94 | 
27 | CC1(C)OCC2=C(C1=O)C(c1ccc(F)c(Br)c1)C1=C(O)OCC1=N2 (stereo in doubt; 9) | 86 | 
28 | CC1(C)OCC2=C(C1=O)C(c1ccc(F)c(Br)c1)C1=C(O)OCC1=N2 (stereo in doubt; 9b) | 77 | 
29 | C[C@@H]1OC(O)=C2C1=NC1=C(C(=O)COC1)[C@H]2c1ccc(F)c(Br)c1 (stereo in doubt; 17b) | 89 | 
30 | C[C@H]1OC(O)=C2C1=NC1=C(C(=O)COC1)[C@H]2c1ccc(F)c(Br)c1 (stereo in doubt; 18a) | 86 | 
31 | C[C@H]1OC(O)=C2C1=NC1=C(C(=O)COC1)[C@H]2c1ccc(F)c(Br)c1 (stereo in doubt; 18b) | 85 | 
32 | CC[C@@H]1OC(O)=C2C1=NC1=C(C(=O)COC1)[C@H]2c1ccc(F)c(Br)c1 (stereo in doubt; 20a) | 101 | 
33 | CC[C@@H]1OC(O)=C2C1=NC1=C(C(=O)COC1)[C@H]2c1ccc(F)c(Br)c1 (stereo in doubt; 20b) | 85 | 
34 | CCC[C@@H]1OC(O)=C2C1=NC1=C(C(=O)COC1)[C@H]2c1ccc(F)c(Br)c1 (stereo in doubt; 22a) | 82 | 
35 | CCC[C@@H]1OC(O)=C2C1=NC1=C(C(=O)COC1)[C@H]2c1ccc(F)c(Br)c1 (stereo in doubt; 22b) | 66 | 
36 | CCC[C@H]1OC(O)=C2C1=NC1=C(C(=O)COC1)[C@H]2c1ccc(F)c(Br)c1 (stereo in doubt; 23a) | 75 | 
37 | COC[C@H]1OC(O)=C2C1=NC1=C(C(=O)COC1)[C@H]2c1ccc(F)c(Br)c1 (stereo in doubt; 25a) | 95 | 
38 | COC[C@H]1OC(O)=C2C1=NC1=C(C(=O)COC1)[C@H]2c1ccc(F)c(Br)c1 (stereo in doubt; 25b) | 104 | 
39 | CCCC[C@H]1OC(O)=C2C1=NC1=C(C(=O)COC1)[C@H]2c1ccc(F)c(Br)c1 (stereo in doubt; 29a) | 62 | 
40 | CC(C)C[C@H]1OC(O)=C2C1=NC1=C(C(=O)COC1)[C@H]2c1ccc(F)c(Br)c1 (stereo in doubt; 31a) | 66 | 
41 | CC[C@H]1OC(O)=C2C1=NC1=C(C(=O)C(C)(C)OC1)[C@H]2c1ccc(F)c(Br)c1 (stereo in doubt; 36a) | 89 | 
42 | CC[C@H]1OC(O)=C2C1=NC1=C(C(=O)COC1(C)C)[C@H]2c1ccc(F)c(Br)c1 (stereo in doubt; 38a) | 77 | 
43 | CCC[C@H]1OC(O)=C2C1=NC1=C(C(=O)COC1)[C@H]2c1ccc(F)c(Cl)c1 (stereo in doubt; 39a) | 74 | 
44 | CCC[C@H]1OC(O)=C2C1=NC1=C(C(=O)COC1)[C@H]2c1ccc(F)c(I)c1 (stereo in doubt; 41a) | 81 | 
45 | CCC[C@H]1OC(O)=C2C1=NC1=C(C(=O)COC1)[C@H]2c1ccc(Cl)c(Cl)c1 (stereo in doubt; 42a) | 87 | 
46 | CCC[C@H]1OC(O)=C2C1=NC1=C(C(=O)COC1)[C@H]2c1ccc(Cl)c(Cl)c1 (stereo in doubt; 42b) | 62 | 

Row | Compound | Efficacy [1] [%] | pEC50 [2]
47 | CCC[C@H]1OC(O)=C2C1=NC1=C(C(=O)COC1)[C@H]2c1ccc(Cl)c(Br)c1 (stereo in doubt; 43a) | 90 | 
48 | CCC[C@H]1OC(O)=C2C1=NC1=C(C(=O)COC1)[C@H]2c1ccc(Cl)c(Br)c1 (stereo in doubt; 43b) | 99 | 
49 | CCC[C@H]1OC(O)=C2C1=NC1=C(C(=O)COC1)[C@H]2c1ccc(Br)c(Cl)c1 (stereo in doubt; 44a) | 121 | 
50 | CCC[C@H]1OC(O)=C2C1=NC1=C(C(=O)COC1)[C@H]2c1ccc(Br)c(Cl)c1 (stereo in doubt; 44b) | 92 | 
51 | CCC[C@H]1OC(O)=C2C1=NC1=C(C(=O)COC1)[C@H]2c1ccc(Br)c(Br)c1 (stereo in doubt; 45a) | 104 | 
52 | CCC[C@H]1OC(O)=C2C1=NC1=C(C(=O)COC1)[C@H]2c1ccc(Br)c(Br)c1 (stereo in doubt; 45b) | 108 | 
53 | CCC[C@H]1OC(O)=C2C1=NC1=C(C(=O)COC1)[C@H]2c1ccc(C)c(Br)c1 (stereo in doubt; 46a) | 81 | 
54 | CCC[C@H]1OC(O)=C2C1=NC1=C(C(=O)COC1)[C@H]2c1ccc(C)c(Br)c1 (stereo in doubt; 46b) | 87 | 
55 | CC[C@@H]1OCC(O)=C2C1=NC1=C(C(=O)COC1)[C@H]2c1ccc(F)c(Br)c1 (stereo in doubt; 70a) | 87 | 
56 | CC[C@@H]1OCC(O)=C2C1=NC1=C(C(=O)COC1)[C@H]2c1ccc(F)c(Br)c1 (stereo in doubt; 70b) | 94 | 
57 | CC[C@H]1OCC(O)=C2C1=NC1=C(C(=O)COC1)[C@H]2c1ccc(F)c(Cl)c1 (stereo in doubt; 72a) | 66 | 
58 | CC[C@H]1OCC(O)=C2C1=NC1=C(C(=O)COC1)[C@H]2c1ccc(F)c(I)c1 (stereo in doubt; 73a) | 69 | 
59 | CC[C@H]1OCC(O)=C2C1=NC1=C(C(=O)COC1)[C@H]2c1ccc(F)c(I)c1 (stereo in doubt; 73b) | 53 | 
60 | CC[C@H]1OCC(O)=C2C1=NC1=C(C(=O)COC1)[C@H]2c1ccc(Cl)c(Cl)c1 (stereo in doubt; 74a) | 118 | 
61 | CC[C@H]1OCC(O)=C2C1=NC1=C(C(=O)COC1)[C@H]2c1ccc(Cl)c(Br)c1 (stereo in doubt; 75a) | 89 | 
62 | CC[C@H]1OCC(O)=C2C1=NC1=C(C(=O)COC1)[C@H]2c1ccc(Cl)c(Br)c1 (stereo in doubt; 75b) | 54 | 
63 | CC[C@H]1OCC(O)=C2C1=NC1=C(C(=O)COC1)[C@H]2c1ccc(Br)c(Cl)c1 (stereo in doubt; 76a) | 76 | 
64 | CC[C@H]1OCC(O)=C2C1=NC1=C(C(=O)COC1)[C@H]2c1ccc(Br)c(Br)c1 (stereo in doubt; 77a) | 120 | 
65 | CC[C@H]1OCC(O)=C2C1=NC1=C(C(=O)COC1)[C@H]2c1ccc(Br)c(Br)c1 (stereo in doubt; 77b) | 104 | 
66 | CC[C@H]1OCC(O)=C2C1=NC1=C(C(=O)COC1)[C@H]2c1ccc(C)c(Br)c1 (stereo in doubt; 78a) | 94 | 
67 | CC[C@H]1OCC(O)=C2C1=NC1=C(C(=O)COC1)[C@H]2c1ccc(C)c(Br)c1 (stereo in doubt; 78b) | 56 | 
